Assay results: ChEMBL document CHEMBL1123757, “Selective thromboxane synthetase inhibitors and antihypertensive agents. New derivatives of 4-hydrazino-5H-pyridazino[4,5-b]indole, 4-hydrazinopyridazino[4,5-a]indole, and related compounds” (J Med Chem, 1987)
The source made the active and inactive calls. The calls are words filed in the database; no cut-off is given here.

Tests used:
Rattus norvegicus [1] = test: Antihypertensive activity in spontaneously hypertensive rats (SHR) measured by percentage fall in cardiac rhythm (CR) at 1 mg/kg administered intraperitoneally at 3 h; format: functional, Heart; conditions: route intraperitoneal
Outline: (§1)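 Unanesthetized Okamoto-strain SHR, male and female, 8 weeks old, 300–350 g, systolic pressure ≥190 mmHg, heart rate 400–650 beats/min; five animals per dose. Given ip at 2.5 mL/kg, dissolved or suspended in normal saline or saline with 0.2% (carboxymethyl)cellulose and 1.0% Tween 80. Tail AP and CR recorded by mechanical transduction at set times; reported as percentage fall from control.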

Rattus norvegicus [2] = test: Antihypertensive activity in spontaneously hypertensive rats (SHR) measured by percentage fall in cardiac rhythm (CR) at 1 mg/kg administered intraperitoneally at 1 h; format: functional, Heart; conditions: route intraperitoneal; outline: as §1
Rattus norvegicus [3] = organism: Rattus norvegicus; conditions: Heart, 1 mg/kg
Homo sapiens [4] = organism: Homo sapiens; conditions: 10e-5 M
Rattus norvegicus [5] = test: Antihypertensive activity in spontaneously hypertensive rats (SHR) measured by percentage fall in cardiac rhythm (CR) at 1 mg/kg administered intraperitoneally at 5 h; format: functional, Heart; conditions: route intraperitoneal; outline: as §1
Rattus norvegicus [6] = test: Percent increase in cardiac rhythm, directly measured on carotid (iv on the jugular vein) of spontaneously hypertensive rats at 1 mg/kg after 30 minutes; conditions: Heart, 0.5 h, read-out: Inhibition
Rattus norvegicus [7] = organism: Rattus norvegicus; conditions: Artery, 1 mg/kg
Rattus norvegicus [8] = test: Percent fall in systolic blood pressure, directly measured on carotid (iv on the jugular vein) of spontaneously hypertensive rats at 1 mg/kg after 120 minutes; format: functional, Artery
Outline: (§2)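 Anesthetized (sodium pentobarbital, 70 mg/kg) male and female Okamoto SHR, 8 weeks old, 300–350 g. Given iv into the jugular vein in normal saline. Arterial pressure and cardiac rhythm are recorded directly from the carotid by polygraph at set times after dosing. Each is expressed as percent change from the pre-dose control value.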

Cavia porcellus [9] = organism: Cavia porcellus; conditions: 50 mg/kg
Rattus norvegicus [10] = test: Percent fall in systolic blood pressure, directly measured on carotid (iv on the jugular vein) of spontaneously hypertensive rats at 1 mg/kg after 15 minutes; format: functional, Artery; outline: as §2
Cavia porcellus [11] = organism: Cavia porcellus; conditions: 30 mg/kg
Homo sapiens [12] = organism: Homo sapiens; test: In vitro inhibition of platelet aggregation induced by ADP-II (PRP incubated for 5 minutes at 37 degree C) at 10e-5 M;No significance; format: functional
Outline: (§3)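 Human venous blood anticoagulated with 3.8% sodium citrate (1:9). PRP from centrifugation at 800 rpm for 10 min at room temperature. Count adjusted with PPP to […]. Compound in saline with 10% ethylene glycol is added to PRP and incubated at 37 °C before the agonist. Agonists: ADP 2×10^-5 M, AA 0.6 mM, PGH2 2.8 μM, adrenaline 0.6 μM. Born absorbance aggregometry; n = 5.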

Cavia porcellus [13] = organism: Cavia porcellus; conditions: 50 mg/kg; remark: listed apart in the source
Rattus norvegicus [14] = test: Percent fall in systolic blood pressure, directly measured on carotid (iv on the jugular vein) of spontaneously hypertensive rats at 1 mg/kg after 60 minutes; format: functional, Artery; outline: as §2
Homo sapiens [15] = organism: Homo sapiens; conditions: 10e-5 M; remark: listed apart in the source
Rattus norvegicus [16] = test: Percent fall in systolic blood pressure, directly measured on carotid (iv on the jugular vein) of spontaneously hypertensive rats at 1 mg/kg after 30 minutes; format: functional, Artery; outline: as §2
Cavia porcellus [17] = organism: Cavia porcellus; conditions: 100 mg/kg
Rattus norvegicus [18] = test: Antihypertensive activity in spontaneously hypertensive rats (SHR) measured by percentage fall in arterial pressure (AP) at 1 mg/kg administered intraperitoneally at 1 h; format: functional, Artery; conditions: route intraperitoneal; outline: as §1
Rattus norvegicus [19] = test: Antihypertensive activity in spontaneously hypertensive rats (SHR) measured by percentage fall in arterial pressure (AP) at 1 mg/kg administered intraperitoneally at 24 h;No significance; format: functional, organism-based; set-up: dose 1 mg/kg; conditions: Artery; outline: as §1
Rattus norvegicus [20] = organism: Rattus norvegicus; conditions: Heart, 1 mg/kg; remark: listed apart in the source
Rattus norvegicus [21] = test: Percent fall in systolic blood pressure, directly measured on carotid (iv on the jugular vein) of spontaneously hypertensive rats at 1 mg/kg after 75 minutes; format: functional, Artery; outline: as §2
Cavia porcellus [22] = organism: Cavia porcellus; conditions: 30 mg/kg; remark: listed apart in the source
Rattus norvegicus [23] = organism: Rattus norvegicus; conditions: Artery, 1 mg/kg; remark: listed apart in the source
Rattus norvegicus [24] = test: Percent fall in systolic blood pressure, directly measured on carotid (iv on the jugular vein) of spontaneously hypertensive rats at 1 mg/kg after 5 minutes; format: functional, Artery; outline: as §2
Homo sapiens [25] = organism: Homo sapiens; test: In vitro inhibition of platelet aggregation induced by AA (PRP incubated for 60 minutes at 37 degree C) at 10e-5 M;No significance; format: functional; outline: as §3
Rattus norvegicus [26] = organism: Rattus norvegicus; conditions: Heart, 1 mg/kg; remark: listed apart in the source
Rattus norvegicus [27] = test: Antihypertensive activity in spontaneously hypertensive rats (SHR) measured by percentage fall in arterial pressure (AP) at 1 mg/kg administered intraperitoneally at 3 h; format: functional, Artery; conditions: route intraperitoneal; outline: as §1
Cavia porcellus [28] = test: Ex vivo inhibition of platelet aggregation induced by AA at 100 mg/kg; format: functional
Outline: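 Fasted male or female guinea pigs (250–300 g, five per group) dosed orally in normal saline or saline with 0.2% (carboxymethyl)cellulose/1.0% Tween 80; controls given vehicle. Under ether, cardiac blood collected into 3.8% citrate. PRP adjusted to […] and aggregation induced by ADP (second wave) or AA, read by absorbance aggregometry. PGE2 and TXB2 measured by RIA.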

Rattus norvegicus [29] = organism: Rattus norvegicus; conditions: Heart, 1 mg/kg; remark: listed apart in the source

Cl.NNc1nncc2ccccc12 [HYDRALAZINE HYDROCHLORIDE]
Decrease in CR (Rattus norvegicus [1]): -5%
Decrease in CR (Rattus norvegicus [2]): -7%
inhibition (Rattus norvegicus [3]): inactive
Increase (Homo sapiens [4]): inactive
Decrease in CR (Rattus norvegicus [5]): -2%
inhibition in vivo at 1 mg/kg (Rattus norvegicus [6]): 20%
inhibition (Rattus norvegicus [7]): inactive
Decrease in blood pressure (Rattus norvegicus [8]): 20%
inhibition (Cavia porcellus [9]): inactive
Decrease in blood pressure (Rattus norvegicus [10]): 48%
inhibition (Cavia porcellus [11]): inactive
inhibition (Homo sapiens [12]): inactive
inhibition (Cavia porcellus [13]): inactive
Decrease in blood pressure (Rattus norvegicus [14]): 52%
inhibition (Homo sapiens [15]): inactive
Decrease in blood pressure (Rattus norvegicus [16]): 48%
Inhibition % (Cavia porcellus [17]): inactive
Decrease in AP (Rattus norvegicus [18]): 20%
Decrease in AP (Rattus norvegicus [19]): inactive
Decrease in blood pressure (Rattus norvegicus [20]): inactive
Decrease in blood pressure (Rattus norvegicus [21]): 60%
inhibition (Cavia porcellus [22]): inactive
Decrease in blood pressure (Rattus norvegicus [23]): inactive
Decrease in blood pressure (Rattus norvegicus [24]): 40%
inhibition (Homo sapiens [25]): inactive
Decrease in CR (Rattus norvegicus [26]): inactive
Decrease in AP (Rattus norvegicus [27]): 20%
inhibition in vivo at 100 mg/kg (Cavia porcellus [28]): 75%
inhibition (Rattus norvegicus [29]): inactive
